Experimental data taken from ChEMBL document CHEMBL3272163, “Synthesis and antiinflammatory activity of some 2-substituted 4- and 7-benzoxazoleacetic and alpha-methylacetic acids” (J Med Chem, 1977).

Tests used:
Rattus norvegicus [1] = assay: Antiinflammatory activity in rat assessed as carrageenan-induced foot edema at 2 x 50 mg/kg, po relative to control; format: functional
Summary of the method: (§1)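 Rats were given carrageenan-induced foot edema by the Winter et al. method, modified as described in the paper's ref 1. Compound was dosed orally twice (dose × 2). The read-out was percent reduction of swelling relative to untreated controls, with significance given as p values.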

Rattus norvegicus [2] = assay: Antiinflammatory activity in rat assessed as carrageenan-induced foot edema at 2 x 100 mg/kg, po relative to control; format: functional; summary of the method: as §1
[3] = Toxicity in po dosed mouse; format: organism-based; settings: in vivo
Summary of the method: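 Approximate LD50 in mice after oral dosing, in mg/kg.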

[4] = Octanol-water partition coefficient, P of the compound
[5] = Dissociation constant, pKa of the compound in 75% EtOH; format: physicochemical
Summary of the method: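 pKa was determined in 75% EtOH, and values are reported to ±0.025.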

Rattus norvegicus [6] = assay: Antiinflammatory activity in rat assessed as carrageenan-induced foot edema at 2 x 33 mg/kg, po relative to control; format: functional; summary of the method: as §1

Structure (SMILES)	Activity (Rattus norvegicus [1]) [%]	Activity (Rattus norvegicus [2]) [%]	LD50 [3] [mg/kg]	P [4]	pKa [5]	Activity (Rattus norvegicus [6]) [%]
C[C@]12CCC(=O)C=C1CC[C@@H]1[C@@H]2[C@@H](O)C[C@@]2(C)[C@H]1CC[C@]2(O)C(=O)CO [HYDROCORTISONE]	33					
Cc1ccc(-c2nc3cccc(C(C)C(=O)O)c3o2)cc1 (configuration not stated)		10	> 1600	8.94	6.2	
C/C(=C1/SC(=S)NC1=O)c1cccc2oc(-c3ccccc3)nc12		9	> 1600			
CC(C(=O)O)c1cccc2nc(-c3ccccc3)oc12 (configuration not stated)	26	44	1200	3.66	6.2	
CC(C(=O)O)c1cccc2oc(-c3ccccc3)nc12 (configuration not stated)	1			6.93		
O=C(O)Cc1cccc2oc(-c3ccccc3)nc12		28	400	1.03	6.3	
CCCCC1C(=O)N(c2ccccc2)N(c2ccccc2)C1=O [PHENYLBUTAZONE]	59					52
O=C(O)Cc1cccc2oc(-c3ccc(Cl)cc3)nc12		8	600	9.28	6.1	
CC(C(=O)O)c1cccc2nc(-c3ccc(Cl)cc3)oc12 (configuration not stated)		16	1200		6.25	
